From paper PMC9014391 (Heliyon, 2022)

What was measured:
HCT-116^G13D = experiment: SRB assay; type: cell-based; conditions: Homo sapiens, 48 h
How it was run: (§1)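 Sulforhodamine B assay. Cells were plated at 5000–10,000/well according to doubling time, then after 24 h exposed to a 7-point, 2-fold dilution series for 48 h at 37 °C, with paclitaxel as positive control. Cells were TCA-fixed 1 h at 4 °C and stained with 0.4% SRB, with unbound dye removed by 1% acetic acid. Bound dye was dissolved in 10 mM Tris pH 10.4 and read at 540 nm. IC50 was obtained by curve fitting; quadruplicates.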

SW-620^G12V = experiment: SRB assay; type: cell-based; conditions: Homo sapiens, 48 h
How it was run: as §1

[1] = test system: HCT-116^G13D parental derived colonospheres; experiment: 3D colonospheres chemotherapy treatment; type: cell-based, Human; conditions: 5-FU 14.7 μM, PMBA 1.7 μM, after ten days of growth
How it was run: (§2)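 Colonospheres grown from single-cell suspensions at low density in serum-free DMEM/F12 with FGF (10 ng/mL), EGF (20 ng/mL) and B27. Medium was refreshed every 3–4 days, and spheres were passaged by syringe dissociation. After ten days of growth, parental- or CSC-derived colonospheres were exposed to 5-FU (14.7/78 μM) and/or test compound (1.7/2.2 μM). Response was judged by metabolically active cells and sphere dissociation, with phase-contrast imaging.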

[2] = test system: HCT-116^G13D-CSCs derived colonospheres; experiment: 3D colonospheres chemotherapy treatment; type: cell-based, Human; conditions: 5-FU 14.7 μM, even with prolonged exposure
How it was run: as §2

[3] = test system: SW-620^G12V-CSC derived colonospheres; experiment: 3D colonospheres chemotherapy treatment; type: cell-based, Human; conditions: 5-FU 78 μM, even with prolonged exposure
How it was run: as §2

ABCB1 = experiment: qRT-PCR after chemotherapy treatment; type: cell-based, Human; conditions: HCT-116^G13D- and SW-620^G12V–CSCs, 48 h; printed '∼4 and 2-fold' for 'ABCB1 and ABCC1'
ABCC1 = experiment: qRT-PCR after chemotherapy treatment; type: cell-based, Human; conditions: HCT-116^G13D- and SW-620^G12V–CSCs, 48 h; printed '∼4 and 2-fold' for 'ABCB1 and ABCC1'
[4] = test system: ALDH1A1, ALDH1A3 and ALDH3A1; experiment: qRT-PCR after chemotherapy treatment; type: cell-based, Human; conditions: HCT-116^G13D and SW-620^G12V, 48 h
How it was run: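 Parental monolayers and 10-day colonospheres were treated 48 h with 5-FU (14.7/78 μM), test compound (1.7/2.2 μM) or both, with 0.2% DMSO (final) as control. RNA was extracted with Tri-reagent and DNase-treated, then reverse-transcribed. SYBR green qPCR ran 95 °C 2 min, then 40 cycles of 95 °C 5 s/60 °C 5 s, with a final 72 °C 5 min. Expression was normalised to GAPDH.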

[5] = type: in vivo, Balb/c mice
How it was run: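 Male or unspecified Balb/c mice (20–22 g), fasted overnight, four groups of five. Single oral doses were given in 0.5% DMSO/10% Solutol/water at 10 mL/kg: test compound 20 mg/kg and 5-FU 40 mg/kg, alone or combined. Retro-orbital blood was taken at 0–10 h into EDTA by sparse sampling, two samples per group. Plasma (50 μL) was protein-precipitated with methanol, centrifuged, and the organic layer analysed.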

advanced CRC = conditions: background statement, ref not given; cited from earlier work
[6] = Balb/c, mouse, plasma, po, 40 mg

With `O=c1[nH]cc(F)c(=O)[nH]1` [5-FU, 5-Fluorouracil] the IC50 (HCT-116^G13D) was 14.8 µM, the IC50 (SW-620^G12V) was 78.3 µM and the “response of colonospheres to treatment” value [1] was “sensitive”. For the same compound, the “response of colonospheres to treatment” value [2] was “resistant”, the “response of colonospheres to treatment” value [3] was “resistant” and the “ABCB1 expression, fold down regulated” value (ABCB1) was “did not alter the expression”. For the same compound, the “ABCC1 expression, fold down regulated” value (ABCC1) was “did not alter the expression”, the “ALDH1A1, ALDH1A3 and ALDH3A1 expression” value [4] was “did not alter the expression” and the Vd ([5]; 5-FU alone, oral 40 mg) was 56.32 L/kg. For the same compound, the AUC(0-inf) [5, 6] was 1140 ng·h/mL, the AUC(0-t) [5, 6] was 1110 ng·h/mL and the Cmax [5, 6] was 2450 ng/mL. For the same compound, the half-life [5, 6] was 1.1 h and the curative accountability (advanced CRC) was 10–15%.
